# Measured values published in ChEMBL document CHEMBL5696442, “Discovery of type II inhibitors of TGFβ-activated kinase 1 (TAK1) and mitogen-activated protein kinase kinase kinase kinase 2 (MAP4K2)” (J Med Chem, 2015).
# Active and inactive are the calls of the source. The rule behind the calls is not given here.
# Columns and labels:
# [1] = target: Serine/threonine-protein kinase OSR1 (Homo sapiens) (UniProt O95747); assay: Inhibition of OSR1 Lys2 labeling site in human Huh-7 cells at 1 uM by KiNativ Profiling analysis relative to control
# [2] = target: T1, Dual specificity mitogen-activated protein kinase kinase 7 (Homo sapiens) (UniProt O14733); assay: Inhibition of MAP2K7 Lys2 labeling site in human Huh-7 cell lysate at 1 uM by KiNativ Profiling analysis relative to control; type: subcellular
# T1 sequence (whole entry): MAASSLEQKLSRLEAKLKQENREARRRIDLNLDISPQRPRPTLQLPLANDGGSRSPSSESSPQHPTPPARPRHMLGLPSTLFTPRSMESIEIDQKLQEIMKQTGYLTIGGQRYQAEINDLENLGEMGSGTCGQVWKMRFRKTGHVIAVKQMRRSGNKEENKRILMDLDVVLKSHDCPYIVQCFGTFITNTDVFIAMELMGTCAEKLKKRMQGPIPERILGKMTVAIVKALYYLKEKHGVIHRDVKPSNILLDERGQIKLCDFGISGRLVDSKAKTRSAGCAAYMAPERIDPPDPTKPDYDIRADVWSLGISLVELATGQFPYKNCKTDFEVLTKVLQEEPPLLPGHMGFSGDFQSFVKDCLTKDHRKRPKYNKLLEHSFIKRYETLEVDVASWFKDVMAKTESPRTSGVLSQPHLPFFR
# [3] = target: Serine/threonine-protein kinase 32C (Homo sapiens) (UniProt Q86UX6); assay: Inhibition of YANK3 Lys2 labeling site in human Huh-7 cell lysate at 1 uM by KiNativ Profiling analysis relative to control; type: subcellular
# [4] = target: Cyclin-dependent kinase 8 (Homo sapiens) (UniProt P49336); assay: Inhibition of CDK8 Lys2 labeling site in human Huh-7 cells at 1 uM by KiNativ Profiling analysis relative to control; type: cell-based
# [5] = target: Myosin light chain kinase, smooth muscle (Homo sapiens) (UniProt Q15746); assay: Inhibition of smMLCK Lys2 labeling site in human Huh-7 cell lysate at 1 uM by KiNativ Profiling analysis relative to control; type: subcellular
# [6] = target: Mitogen-activated protein kinase 14 (Homo sapiens, UniProt Q16539); assay: Inhibition of p38alpha Lys2 labeling site in human Huh-7 cells at 1 uM by KiNativ Profiling analysis relative to control; type: cell-based
# [7] = target: Cyclin-dependent kinase 15 (Homo sapiens) (UniProt Q96Q40); assay: Inhibition of PFTAIRE2 (unknown origin) at 10 uM by Ambit Kinomescan binding assay relative to control
# [8] = target: RAC-gamma serine/threonine-protein kinase (Homo sapiens) (UniProt Q9Y243); assay: Inhibition of AKT3 (unknown origin) at 10 uM by Ambit Kinomescan binding assay
# [9] = target: Phosphatidylinositol 4-kinase alpha (Homo sapiens) (UniProt P42356); assay: Inhibition of PIK4CA ATP labeling site in human Huh-7 cells at 1 uM by KiNativ Profiling analysis relative to control; type: cell-based
# [10] = target: Serine/threonine-protein kinase Nek2 (Homo sapiens) (UniProt P51955); assay: Inhibition of NEK2 (unknown origin) at 10 uM by Ambit Kinomescan binding assay
# [11] = tested on: Receptor-type tyrosine-protein kinase FLT3 (Homo sapiens), P36888 [D835Y]; assay: Inhibition of FLT3 D835Y mutant (unknown origin) at 10 uM by Ambit Kinomescan binding assay relative to control
# [12] = target: Myosin light chain kinase 2, skeletal/cardiac muscle (Homo sapiens) (UniProt Q9H1R3); assay: Inhibition of MYLK2 (unknown origin) at 10 uM by Ambit Kinomescan binding assay relative to control
# [13] = target: Tyrosine-protein kinase receptor UFO (Homo sapiens) (UniProt P30530); assay: Inhibition of AXL ACT labeling site in human A-375 cells at 0.5 uM by KiNativ Profiling analysis relative to control; type: cell-based
# Outline: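 Live A375 melanoma cells were treated with compound at 5 or 0.5 μM, then lysed. Lysates were labeled with a lysine-reactive ATP or ADP-biotin probe. Read-out was the compound's protection of kinase labeling sites from probe labeling (KiNativ).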
# [14] = target: DNA-dependent protein kinase catalytic subunit (Homo sapiens) (UniProt P78527); assay: Inhibition of PRKDC ATP labeling site harbouring KGGSWIQEINVAEKNWYPR in human Huh-7 cells at 10 uM by KiNativ Profiling analysis relative to control; type: cell-based
# [15] = target: Fibroblast growth factor receptor 2 (Homo sapiens) (UniProt P21802); assay: Inhibition of FGFR2 (unknown origin) at 1 uM by Ambit Kinomescan binding assay relative to control; values are per cent of control
# [16] = target: Casein kinase I isoform epsilon (Homo sapiens) (UniProt P49674); assay: Inhibition of CSNK1E (unknown origin) at 1 uM by Ambit Kinomescan binding assay relative to control
# [17] = target: Calcium/calmodulin-dependent protein kinase type 1D (Homo sapiens) (UniProt Q8IU85); assay: Inhibition of CAMK1D (unknown origin) at 1 uM by Ambit Kinomescan binding assay relative to control; values are per cent of control
# [18] = target: SRSF protein kinase 1 (Homo sapiens) (UniProt Q96SB4); assay: Inhibition of SRPK1 (unknown origin) at 1 uM by Ambit Kinomescan binding assay relative to control
# [19] = target: Receptor tyrosine-protein kinase erbB-3 (Homo sapiens) (UniProt P21860); assay: Inhibition of ERBB3 (unknown origin) at 1 uM by Ambit Kinomescan binding assay relative to control
# [20] = target: Aurora kinase B (Homo sapiens) (UniProt Q96GD4); assay: Inhibition of AURKB (unknown origin) at 1 uM by Ambit Kinomescan binding assay relative to control
# [21] = target: T2, Acylglycerol kinase, mitochondrial (Homo sapiens) (UniProt Q53H12); assay: Inhibition of AGK ATP labeling site in human A-375 cells at 0.05 uM by KiNativ Profiling analysis relative to control; type: cell-based
# T2 sequence (whole entry): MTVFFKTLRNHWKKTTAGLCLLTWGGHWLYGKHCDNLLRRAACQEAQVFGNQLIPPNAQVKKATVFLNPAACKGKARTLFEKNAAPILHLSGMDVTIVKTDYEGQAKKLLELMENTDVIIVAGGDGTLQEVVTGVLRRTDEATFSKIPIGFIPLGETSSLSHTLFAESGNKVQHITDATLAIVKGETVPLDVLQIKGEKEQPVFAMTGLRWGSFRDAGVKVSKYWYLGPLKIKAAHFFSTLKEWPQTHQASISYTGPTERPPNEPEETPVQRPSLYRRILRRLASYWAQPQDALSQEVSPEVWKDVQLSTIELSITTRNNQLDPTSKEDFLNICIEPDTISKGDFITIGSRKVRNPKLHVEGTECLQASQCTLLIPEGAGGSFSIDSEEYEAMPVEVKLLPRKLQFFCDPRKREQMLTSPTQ
# [22] = target: Ephrin type-B receptor 3 (Homo sapiens) (UniProt P54753); assay: Inhibition of EPHB3 (unknown origin) at 1 uM by Ambit Kinomescan binding assay relative to control; values are per cent of control
# Sequence of Calcium/calmodulin-dependent protein kinase type 1D (Homo sapiens) (Q8IU85 whole entry, looked up): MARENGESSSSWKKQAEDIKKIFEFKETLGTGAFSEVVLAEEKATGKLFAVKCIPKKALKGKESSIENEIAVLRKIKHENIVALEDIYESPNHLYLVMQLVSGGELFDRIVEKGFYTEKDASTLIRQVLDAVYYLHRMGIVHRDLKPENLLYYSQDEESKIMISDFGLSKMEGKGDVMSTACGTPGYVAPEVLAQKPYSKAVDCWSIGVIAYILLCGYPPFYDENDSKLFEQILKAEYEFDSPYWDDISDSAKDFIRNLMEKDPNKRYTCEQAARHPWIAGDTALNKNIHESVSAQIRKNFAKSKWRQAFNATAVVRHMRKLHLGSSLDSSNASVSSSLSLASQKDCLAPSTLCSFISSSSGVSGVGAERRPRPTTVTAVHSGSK
# Sequence of Receptor tyrosine-protein kinase erbB-3 (Homo sapiens) (P21860 whole entry): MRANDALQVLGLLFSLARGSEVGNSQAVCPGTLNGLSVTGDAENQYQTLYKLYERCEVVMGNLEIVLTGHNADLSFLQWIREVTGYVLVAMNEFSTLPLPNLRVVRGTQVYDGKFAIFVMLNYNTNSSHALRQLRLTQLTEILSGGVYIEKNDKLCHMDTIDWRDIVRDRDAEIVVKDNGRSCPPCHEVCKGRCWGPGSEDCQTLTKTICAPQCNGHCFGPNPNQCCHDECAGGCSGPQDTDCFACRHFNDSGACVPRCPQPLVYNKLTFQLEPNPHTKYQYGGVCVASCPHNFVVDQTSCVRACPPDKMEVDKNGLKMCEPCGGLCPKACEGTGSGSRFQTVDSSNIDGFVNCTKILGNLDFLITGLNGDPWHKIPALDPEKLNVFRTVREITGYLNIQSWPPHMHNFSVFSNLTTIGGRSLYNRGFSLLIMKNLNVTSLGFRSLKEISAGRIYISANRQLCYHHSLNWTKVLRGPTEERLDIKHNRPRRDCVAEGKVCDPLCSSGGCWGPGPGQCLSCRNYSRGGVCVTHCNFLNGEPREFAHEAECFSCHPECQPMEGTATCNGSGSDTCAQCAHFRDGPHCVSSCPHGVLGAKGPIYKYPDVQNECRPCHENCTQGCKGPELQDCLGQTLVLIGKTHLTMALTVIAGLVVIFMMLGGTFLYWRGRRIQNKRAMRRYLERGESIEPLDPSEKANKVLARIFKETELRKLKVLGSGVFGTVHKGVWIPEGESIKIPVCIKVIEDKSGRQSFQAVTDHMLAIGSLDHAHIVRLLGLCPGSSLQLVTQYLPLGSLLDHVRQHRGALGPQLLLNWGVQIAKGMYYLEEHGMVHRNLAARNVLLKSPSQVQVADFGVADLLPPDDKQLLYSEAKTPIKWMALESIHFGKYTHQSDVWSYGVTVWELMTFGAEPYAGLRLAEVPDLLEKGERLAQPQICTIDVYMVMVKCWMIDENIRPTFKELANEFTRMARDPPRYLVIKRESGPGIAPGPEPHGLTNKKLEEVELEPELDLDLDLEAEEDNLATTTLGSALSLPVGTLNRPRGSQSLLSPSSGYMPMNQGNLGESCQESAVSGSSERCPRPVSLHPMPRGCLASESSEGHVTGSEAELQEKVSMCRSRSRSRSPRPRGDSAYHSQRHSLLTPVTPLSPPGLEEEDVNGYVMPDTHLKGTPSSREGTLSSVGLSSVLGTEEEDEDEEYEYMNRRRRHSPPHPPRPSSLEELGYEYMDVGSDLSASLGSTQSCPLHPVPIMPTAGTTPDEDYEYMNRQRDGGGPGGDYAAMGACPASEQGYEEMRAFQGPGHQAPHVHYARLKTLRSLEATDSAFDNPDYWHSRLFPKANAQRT
# Sequence of Myosin light chain kinase, smooth muscle (Homo sapiens) (Q15746 whole entry): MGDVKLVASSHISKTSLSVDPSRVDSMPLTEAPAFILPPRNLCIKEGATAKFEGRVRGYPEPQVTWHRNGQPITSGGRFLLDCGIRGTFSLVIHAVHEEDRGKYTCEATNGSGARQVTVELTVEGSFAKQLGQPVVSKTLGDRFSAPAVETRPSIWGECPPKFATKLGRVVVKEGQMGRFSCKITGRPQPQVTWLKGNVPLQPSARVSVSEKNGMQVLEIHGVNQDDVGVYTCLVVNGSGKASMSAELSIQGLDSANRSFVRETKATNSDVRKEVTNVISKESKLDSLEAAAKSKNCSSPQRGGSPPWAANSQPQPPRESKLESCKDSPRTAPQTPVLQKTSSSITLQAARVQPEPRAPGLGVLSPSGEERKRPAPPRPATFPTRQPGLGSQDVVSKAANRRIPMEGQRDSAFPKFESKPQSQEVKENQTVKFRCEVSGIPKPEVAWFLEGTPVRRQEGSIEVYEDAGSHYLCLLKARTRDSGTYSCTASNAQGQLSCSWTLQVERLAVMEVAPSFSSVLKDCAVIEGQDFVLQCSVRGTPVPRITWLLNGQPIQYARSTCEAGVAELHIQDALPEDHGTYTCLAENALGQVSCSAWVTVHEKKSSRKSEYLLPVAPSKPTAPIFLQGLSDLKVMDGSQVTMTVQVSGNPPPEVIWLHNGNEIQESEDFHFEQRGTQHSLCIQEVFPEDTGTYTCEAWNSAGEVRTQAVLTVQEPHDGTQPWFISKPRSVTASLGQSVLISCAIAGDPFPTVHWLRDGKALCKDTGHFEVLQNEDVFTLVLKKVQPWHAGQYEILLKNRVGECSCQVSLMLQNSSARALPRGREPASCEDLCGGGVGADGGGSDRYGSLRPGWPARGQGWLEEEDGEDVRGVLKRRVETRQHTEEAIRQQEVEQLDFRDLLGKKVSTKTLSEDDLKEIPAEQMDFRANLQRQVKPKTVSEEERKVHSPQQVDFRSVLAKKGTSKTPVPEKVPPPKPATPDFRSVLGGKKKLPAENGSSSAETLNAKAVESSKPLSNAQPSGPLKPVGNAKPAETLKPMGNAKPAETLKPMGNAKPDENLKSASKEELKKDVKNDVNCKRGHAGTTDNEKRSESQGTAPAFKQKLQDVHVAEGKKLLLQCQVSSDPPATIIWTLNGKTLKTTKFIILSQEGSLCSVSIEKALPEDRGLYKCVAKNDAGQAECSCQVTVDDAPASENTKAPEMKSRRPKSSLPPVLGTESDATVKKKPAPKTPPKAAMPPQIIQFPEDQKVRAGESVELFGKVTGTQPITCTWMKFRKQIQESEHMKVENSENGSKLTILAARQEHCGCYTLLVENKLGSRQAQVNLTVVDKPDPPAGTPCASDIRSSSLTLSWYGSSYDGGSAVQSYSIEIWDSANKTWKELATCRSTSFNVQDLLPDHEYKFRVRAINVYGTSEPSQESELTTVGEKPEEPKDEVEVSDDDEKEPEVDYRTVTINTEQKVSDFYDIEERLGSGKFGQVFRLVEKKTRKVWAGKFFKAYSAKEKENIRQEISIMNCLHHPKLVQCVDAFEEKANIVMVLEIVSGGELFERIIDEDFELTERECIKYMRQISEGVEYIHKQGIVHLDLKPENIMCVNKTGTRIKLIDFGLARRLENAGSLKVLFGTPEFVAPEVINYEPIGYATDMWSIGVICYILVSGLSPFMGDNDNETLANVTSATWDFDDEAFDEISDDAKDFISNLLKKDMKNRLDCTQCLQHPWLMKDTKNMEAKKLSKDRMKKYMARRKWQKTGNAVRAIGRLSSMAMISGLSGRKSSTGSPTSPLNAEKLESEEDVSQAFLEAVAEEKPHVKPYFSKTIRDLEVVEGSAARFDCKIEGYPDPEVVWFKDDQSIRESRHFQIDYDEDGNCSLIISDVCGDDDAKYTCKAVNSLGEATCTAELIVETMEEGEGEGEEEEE
# Sequence of Tyrosine-protein kinase receptor UFO (Homo sapiens) (P30530 whole entry): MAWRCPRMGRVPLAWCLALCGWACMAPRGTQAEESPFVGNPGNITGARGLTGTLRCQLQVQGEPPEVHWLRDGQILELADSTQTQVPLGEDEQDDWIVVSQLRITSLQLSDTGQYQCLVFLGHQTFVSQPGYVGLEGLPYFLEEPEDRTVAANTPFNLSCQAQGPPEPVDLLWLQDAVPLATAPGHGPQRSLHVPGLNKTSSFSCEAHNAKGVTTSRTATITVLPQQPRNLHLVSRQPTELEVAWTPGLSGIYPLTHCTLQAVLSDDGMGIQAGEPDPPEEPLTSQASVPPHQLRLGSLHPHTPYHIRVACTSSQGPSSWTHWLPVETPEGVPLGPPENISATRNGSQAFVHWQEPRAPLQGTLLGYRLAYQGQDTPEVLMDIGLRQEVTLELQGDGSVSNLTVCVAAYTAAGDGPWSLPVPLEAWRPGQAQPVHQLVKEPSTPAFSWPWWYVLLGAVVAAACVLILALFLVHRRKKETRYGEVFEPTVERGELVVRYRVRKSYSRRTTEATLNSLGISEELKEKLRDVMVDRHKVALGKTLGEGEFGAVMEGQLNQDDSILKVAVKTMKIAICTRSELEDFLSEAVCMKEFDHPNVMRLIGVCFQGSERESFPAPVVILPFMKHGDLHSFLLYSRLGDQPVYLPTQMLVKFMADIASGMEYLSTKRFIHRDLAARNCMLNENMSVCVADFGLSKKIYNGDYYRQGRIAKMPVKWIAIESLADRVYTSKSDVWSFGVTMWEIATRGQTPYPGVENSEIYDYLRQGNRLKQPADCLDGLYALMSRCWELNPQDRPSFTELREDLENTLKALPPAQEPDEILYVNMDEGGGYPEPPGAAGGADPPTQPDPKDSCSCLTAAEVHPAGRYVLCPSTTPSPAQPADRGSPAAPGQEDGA
# Sequence of RAC-gamma serine/threonine-protein kinase (Homo sapiens) (Q9Y243 whole entry): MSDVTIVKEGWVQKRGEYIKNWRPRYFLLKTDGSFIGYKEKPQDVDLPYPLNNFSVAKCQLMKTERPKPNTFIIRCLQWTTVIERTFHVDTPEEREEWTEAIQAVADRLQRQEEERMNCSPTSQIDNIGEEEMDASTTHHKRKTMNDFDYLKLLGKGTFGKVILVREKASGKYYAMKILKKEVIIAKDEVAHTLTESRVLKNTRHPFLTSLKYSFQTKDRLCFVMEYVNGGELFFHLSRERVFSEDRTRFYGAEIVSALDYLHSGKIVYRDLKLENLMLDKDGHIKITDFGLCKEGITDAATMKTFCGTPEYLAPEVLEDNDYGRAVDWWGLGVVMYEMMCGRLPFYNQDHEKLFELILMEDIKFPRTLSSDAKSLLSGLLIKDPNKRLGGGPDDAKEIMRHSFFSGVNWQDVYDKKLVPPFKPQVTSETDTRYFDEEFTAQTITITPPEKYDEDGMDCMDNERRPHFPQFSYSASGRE
structure (smiles),measurement,setting,value
CNc1cc(Oc2cc(C(=O)Nc3cc(N4CCN(C)CC4)cc(C(F)(F)F)c3)ccc2C)ncn1,inhibition,[1],57.3%
same,inhibition,[2],2.7%
same,inhibition,[3],-3.3%
same,inhibition,[4],25.8%
same,inhibition,[5],-5.1%
same,inhibition,[6],22.6%
CCN1CCN(Cc2ccc(NC(=O)c3ccc(C)c(Oc4ccnc5[nH]ccc45)c3)cc2C(F)(F)F)CC1,inhibition,[7],6%
same,inhibition,[8],inactive
same,inhibition,[9],3.5%
same,inhibition,[10],inactive
same,inhibition,[11],14%
same,inhibition,[12],8.4%
same,inhibition,[13],2.3%
same,inhibition,[14],1.9%
CCN1CCN(Cc2ccc(NC(=O)c3ccc(C)c(/C=C/c4cnc5[nH]ccc5c4OC)c3)cc2C(F)(F)F)CC1,percent of control,[15],5.4%
same,inhibition,[16],80%
same,residual activity,[17],100%
same,inhibition,[18],28%
same,inhibition,[19],100%
same,inhibition,[20],65%
same,inhibition,[21],16.8%
same,residual activity,[22],63%
